Test results from PMC6061410 (Clinical Drug Investigation, 2018).

What was measured:
[1] = Pharmacokinetics after single and multiple doses, part 1; type: in vivo, human; conditions: young, gMean (%CV); for AUC0–24,norm / Cmax,norm: single dose; for AUCτ,ss,norm / Cmax,ss,norm: multiple dose
Outline: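 Randomised 3:1 double-blind placebo-controlled groups (9 active, 3 placebo) of healthy young or elderly subjects took 5- or 25-mg tablets. Dosing was a single dose on day 1, QD or BID for 10 days from day 4, and a single dose on day 14. Fasted on days 1 and 14. Blood was sampled through day 23 and urine after first and last doses (QD only). Plasma/urine LC-MS/MS used a seven-point calibration. Geometric mean (%CV) values were reported.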

CYP3A4 = conditions: cited from earlier work
healthy young subjects = experiment: Safety and tolerability; type: in vivo, human
Outline: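 Adverse events were recorded by system organ class and preferred term in 12 healthy young subjects. Each received single fasted 25-mg doses in the morning and evening, open-label crossover, washout ≥11 days. Baselines were the last measurements before the morning dose and before the evening dose.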

Intrinsic solubility = type: physicochemical
Effect of food intake = type: in vivo, human; conditions: 25 mg; for Cmax: human, plasma, oral, Cmax at steady state, gMean
Outline: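 Healthy young (25 mg, group 2) and elderly (25 mg, group 5) subjects were dosed once daily with tablets. On day 12, group 2 dosed light-fed (standardised ~500 kcal breakfast 30 min pre-dose) and group 5 dosed light-fasted (no food ≥10 h before until 1 h after). Day 12 plasma profiles were compared with day 14 fasted profiles (no food ≥10 h before until 3.5 h after) as gMean ratios.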

[2] = Pharmacokinetics of 25-mg single morning or evening dose, part 2; type: in vivo, human
Outline: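 Open-label two-period crossover in 12 healthy young subjects. Each took single fasted 25-mg doses, morning and evening, separated by a washout of at least 11 days. Blood was sampled pre-dose to 96 h and measured by LC-MS/MS. AUC0–tz, AUC0–∞ and Cmax were given as adjusted gMeans with evening/morning ratio and 90% CI. tmax was given as median (range).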

[3] = young subjects, standardised light breakfast

## C[C@@H](Oc1ccc(S(C)(=O)=O)cc1C(=O)N1C[C@@H]2C[C@]2(c2cc(C(F)(F)F)on2)C1)C(F)(F)F [BI 425809]
[1]; 10 mg QD
  AUC0–24,norm: 141 (20.1) nmol·h/L/mg
  Cmax,norm: 10.9 (19.0) nmol/L/mg
[1]; 25 mg QD
  AUCτ,ss,norm: 425 (31.7) nmol·h/L/mg
  Cmax,ss,norm: 23.3 (27.6) nmol/L/mg
  AUC0–24,norm: 149 (18.2) nmol·h/L/mg
  Cmax,norm: 11.1 (19.7) nmol/L/mg
[1]; 50 mg QD
  AUCτ,ss,norm: 285 (29.4) nmol·h/L/mg
  Cmax,ss,norm: 16.0 (26.3) nmol/L/mg
  AUC0–24,norm: 120 (24.4) nmol·h/L/mg
  Cmax,norm: 7.95 (28.7) nmol/L/mg
[1]; 75 mg BID, AUCτ,22,norm given
  AUCτ,ss,norm: 251 (20.2) nmol·h/L/mg
[1]; 75 mg BID, Cmax,22,norm given
  Cmax,ss,norm: 25.8 (17.2) nmol/L/mg
[1]; 75 mg BID
  AUC0–24,norm: 160 (13.7) nmol·h/L/mg
  Cmax,norm: 11.8 (8.72) nmol/L/mg
[1]; 75 mg QD
  AUCτ,ss,norm: 220 (29.6) nmol·h/L/mg
  Cmax,ss,norm: 13.6 (23.1) nmol/L/mg
  AUC0–24,norm: 95.6 (17.9) nmol·h/L/mg
  Cmax,norm: 6.01 (17.9) nmol/L/mg
CYP3A4; drug–drug interaction study confirming in-vitro data
  role of CYP3A4 in metabolic pathway: major component of the BI 425809 metabolic pathway
CYP3A4; in-vitro and clinical studies
  CYP3A4 induction: has the potential to induce CYP3A4 activity
  metabolising enzyme: primarily metabolised by CYP3A4
Healthy young subjects; part 2, single 25 mg doses
  changes in laboratory parameters, vital signs, 12-lead ECG, examinations, suicidality, oxygen saturation, VAS: No clinically relevant changes
  serious AEs: No serious AEs were reported
Healthy young subjects; young, part 2, 25 mg QD
  Dizziness: 0 (–) n (%)
  Eye disorders: 0 (–) n (%)
  Gastrointestinal disorders: 0 (–) n (%)
  General disorders and administration site conditions: 0 n (%)
  Headache: 1 (8.3) n (%)
  Infections and infestations: 1 (8.3) n (%)
  Insomnia: 0 (–) n (%)
  Musculoskeletal and connective tissue disorders: 0 (–) n (%)
  Nasopharyngitis: 1 (8.3) n (%)
  Nervous system disorder: 1 (8.3) n (%)
  Ocular discomfort: 0 (–) n (%)
  Psychiatric disorders: 0 (–) n (%)
  Subjects with AEs leading to study discontinuation: 0 (–) n (%)
  Subjects with investigator-defined drug-related AEs: 0 (–) n (%)
  Total with AEs: 2 (16.7) n (%)
  Vision blurred: 0 (–) n (%)
Intrinsic solubility
  intrinsic solubility: low intrinsic solubility
Effect of food intake
  gMean ratio (light fed:light fasted) steady-state AUC: 105.2%
  gMean ratio (light fed:light fasted) steady-state Cmax: 106.8%
Effect of food intake; elderly subjects
  gMean ratio (light fasted:fasted) steady-state AUC: 104.5%
  gMean ratio (light fasted:fasted) steady-state Cmax: 108.3%
Effect of food intake; young subjects
  gMean ratio (light fed:fasted) steady-state AUC: 114.0%
  gMean ratio (light fed:fasted) steady-state Cmax: 123.2%
Effect of food intake; [3]
  increase in steady-state AUC, light fed compared with fasted: 14%
  increase in steady-state Cmax, light fed compared with fasted: 23%
Effect of food intake; healthy elderly subjects, fasted
  Cmax: 611 nM
Effect of food intake; healthy elderly subjects, light fasted
  Cmax: 662 nM
Effect of food intake; healthy young subjects, fasted
  Cmax: 574 nM
Effect of food intake; healthy young subjects, fed (light fed)
  Cmax: 707 nM
[2]; 25 mg single dose
  AUC0–tz, adjusted gMean ratio evening/morning (90% CI): 120 (107–135) %
  AUC0–∞, adjusted gMean ratio evening/morning (90% CI): 118 (104–134) %
  Cmax, adjusted gMean ratio evening/morning (90% CI): 115 (98.1–136) %
[2]; 25 mg single dose, 90% CI 98.1–136
  higher gMean Cmax, evening compared with morning administration: 15%
[2]; 25 mg single dose, 90% CI 107–135
  higher AUC0–tz, evening compared with morning administration: 20%
[2]; 25 mg single evening dose, fasted
  AUC0–tz, adjusted gMean: 8.41 µM·h
[2]; 25-mg tablet
  higher exposure, evening compared with morning: 15–20%
[2]; human, plasma, oral, 25 mg
  AUC(0-t): 7 µM·h
  Tmax: 4.5 h
[2]; human, plasma, oral, 25 mg, AUC0–∞, adjusted gMean, 25 mg single morning dose, fasted
  AUC(0-inf): 8.77 µM·h
[2]; human, plasma, oral, 25 mg, Cmax, adjusted gMean, 25 mg single morning dose, fasted
  Cmax: 241 nM
